Test results reported in ChEMBL document CHEMBL1821560, “Inhibitors of androgen receptor activation function-2 (AF2) site identified through virtual screening” (J Med Chem, 2011).
The source made the active and inactive calls. The rule behind the calls is not given here.

Tests used:
Androgen receptor [1] = biological target: T1, Androgen receptor (Homo sapiens, UniProt P10275); experiment: (§1) Displacement of SRC2-3 peptide from human AR ligand binding site expressed in Escherichia coli BL21 by AF2 FP assay
T1 sequence (P10275 whole entry): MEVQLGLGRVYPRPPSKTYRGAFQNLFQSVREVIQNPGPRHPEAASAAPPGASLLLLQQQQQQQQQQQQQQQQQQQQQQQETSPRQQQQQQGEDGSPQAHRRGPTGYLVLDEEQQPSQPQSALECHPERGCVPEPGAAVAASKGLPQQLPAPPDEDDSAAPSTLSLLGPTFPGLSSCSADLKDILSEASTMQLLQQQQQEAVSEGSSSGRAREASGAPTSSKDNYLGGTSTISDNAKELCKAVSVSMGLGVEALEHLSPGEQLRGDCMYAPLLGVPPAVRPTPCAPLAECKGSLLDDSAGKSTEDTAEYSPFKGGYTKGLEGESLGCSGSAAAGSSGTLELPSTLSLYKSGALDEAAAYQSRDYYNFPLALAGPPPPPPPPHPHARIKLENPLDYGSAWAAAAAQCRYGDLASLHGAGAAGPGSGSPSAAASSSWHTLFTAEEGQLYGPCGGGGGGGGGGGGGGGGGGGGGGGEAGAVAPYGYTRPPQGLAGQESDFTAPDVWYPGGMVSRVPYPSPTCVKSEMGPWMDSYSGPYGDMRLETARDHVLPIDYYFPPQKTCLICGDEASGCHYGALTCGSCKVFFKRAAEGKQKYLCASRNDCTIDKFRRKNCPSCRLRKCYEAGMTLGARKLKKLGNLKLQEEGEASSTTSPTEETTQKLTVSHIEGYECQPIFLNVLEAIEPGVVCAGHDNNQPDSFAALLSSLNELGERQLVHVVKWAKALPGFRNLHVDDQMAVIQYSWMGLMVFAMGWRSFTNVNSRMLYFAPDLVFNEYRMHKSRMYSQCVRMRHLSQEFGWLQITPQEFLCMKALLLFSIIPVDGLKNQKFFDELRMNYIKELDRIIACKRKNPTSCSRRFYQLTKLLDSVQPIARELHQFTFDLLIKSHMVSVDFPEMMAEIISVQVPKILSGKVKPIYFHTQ
Outline: (§2)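 Purified AR LBD (2 μM) with FITC-SRC2-3 peptide (5 nM), compound 0–200 μM, in 25 mM HEPES pH 7.5, 50 mM NaCl, 0.01% NP-40, 2 μM DHT; 2 h incubation, FP read at ex 485/em 530 nm. Triplicate, means ± SD; IC50 by nonlinear four-parameter fit, Ki via Kenakin equation.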

[2] = biological target: T2, Androgen receptor (Homo sapiens) (UniProt P10275); experiment: as §1; outline: as §2
T2 sequence (whole entry): T1 sequence (P10275 whole entry)

LNCaP = experiment: Cytotoxicity against human LNCAP cells at 50 uM assessed as cell viability after 72 hrs by MTS assay; format: functional
Outline: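 LN-ARR2PBeGFP LNCaP cells exposed to compound for 72 h, then MTS reagent added and incubated 2 h at 37 °C in 5% CO2; absorbance read-out of proliferation/viability.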

Androgen receptor [3] = biological target: T1, Androgen receptor; experiment: (§3) Inhibition of human AR AF2 site expressed in human LNCap cells coexpressing eGFP -ARR2PB assessed as inhibition of transcriptional activity; format: cell-based
Outline: (§4)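 LNCaP cells stably carrying eGFP under androgen-responsive ARR2PB promoter, kept 5 days in phenol-red-free RPMI 1640 with 5% CSS, then plated at 35 000 cells/well with 0.1 nM R1881 plus compound 0–100 μM; after 3 days eGFP fluorescence read (ex 485, em 535 nm).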

[4] = biological target: T2, Androgen receptor (Homo sapiens); experiment: as §3; format: cell-based; outline: as §4
[5] = biological target: T3, Androgen receptor (Rattus norvegicus) (UniProt P15207); experiment: Displacement of androgen from His-GST tagged rat AR hormone binding site at 10 uM assessed as decrease in fluorescence polarization
T3 sequence (whole entry): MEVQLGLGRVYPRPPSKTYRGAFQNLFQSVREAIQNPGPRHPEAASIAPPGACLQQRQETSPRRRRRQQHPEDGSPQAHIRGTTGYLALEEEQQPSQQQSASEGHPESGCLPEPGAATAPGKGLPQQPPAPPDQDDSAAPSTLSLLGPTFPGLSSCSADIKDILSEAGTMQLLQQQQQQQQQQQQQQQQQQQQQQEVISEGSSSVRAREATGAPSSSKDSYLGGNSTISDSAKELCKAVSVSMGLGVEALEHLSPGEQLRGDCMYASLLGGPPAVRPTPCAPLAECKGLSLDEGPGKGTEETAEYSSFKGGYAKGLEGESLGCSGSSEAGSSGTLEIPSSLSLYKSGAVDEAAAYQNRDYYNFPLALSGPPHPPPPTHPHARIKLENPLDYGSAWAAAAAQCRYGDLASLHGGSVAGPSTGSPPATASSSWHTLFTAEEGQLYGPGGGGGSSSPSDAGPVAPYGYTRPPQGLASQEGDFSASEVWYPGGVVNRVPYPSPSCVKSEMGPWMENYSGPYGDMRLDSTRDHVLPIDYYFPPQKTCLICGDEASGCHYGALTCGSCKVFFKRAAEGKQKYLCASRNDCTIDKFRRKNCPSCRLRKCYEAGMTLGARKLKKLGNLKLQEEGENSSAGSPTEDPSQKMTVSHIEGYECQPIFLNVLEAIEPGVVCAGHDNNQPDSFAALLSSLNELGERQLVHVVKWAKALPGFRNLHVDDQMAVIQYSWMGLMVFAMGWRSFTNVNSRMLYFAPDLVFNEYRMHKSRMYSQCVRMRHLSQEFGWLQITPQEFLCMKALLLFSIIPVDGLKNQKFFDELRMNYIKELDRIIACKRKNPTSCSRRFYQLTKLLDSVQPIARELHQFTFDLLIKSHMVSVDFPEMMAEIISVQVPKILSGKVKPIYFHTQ
Outline: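 Hormone-site competition run with Polar Screen Androgen Receptor Competitor Green kit per manufacturer's protocol; compounds tested at 10 μM.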

Row | SMILES | IC50 (Androgen receptor [1]) | inhibition [2] | IC50 (Androgen receptor [3]) | inhibition [4] | inhibition [5] | viability at 50 µM (LNCaP)
1 | COc1cc(C2Nc3cccc4cccc(c34)N2)ccc1O | 32.9 µM | – | 4.6 µM | – | inactive | 129%
2 | CCOc1cc(C2Nc3cccc4cccc(c34)N2)ccc1O | 31.5 µM | – | 11.1 µM | – | inactive | 122%
3 | COc1ccc(C2Nc3cccc4cccc(c34)N2)cc1O | 8.2 µM | Dose-dependent effect | 34.4 µM | Dose-dependent effect | inactive | 145%

More lines, in order of falling IC50 (Androgen receptor [1]), values ahead:

Row | IC50 (Androgen receptor [1]) | inhibition [2] | IC50 (Androgen receptor [3]) | inhibition [4] | inhibition [5] | SMILES | viability at 50 µM (LNCaP)
4 | 30.7 µM | – | 5.9 µM | – | inactive | Oc1ccc(C2Nc3cccc4cccc(c34)N2)cc1 | 106%
5 | 30.6 µM | Dose-dependent effect | 18.6 µM | Dose-dependent effect | inactive | Oc1ccc(C2Nc3cccc4cccc(c34)N2)cc1O | 121%
6 | 26 µM | Dose-dependent effect | 33.4 µM | Dose-dependent effect | inactive | CC1=NN(c2ccccc2)C(=O)/C1=N\Nc1ccc(C(=O)O)c(O)c1 | 50.9%
